Key:
[1] = target: Voltage-gated inwardly rectifying potassium channel KCNH2 (Homo sapiens, UniProt Q12809); test: Inhibition of human ERG expressed in CHOK1 cell membranes after 2 hrs by cy3b-dofetilide-based fluorescence polarization assay
[2] = target: T1, Tyrosine-protein kinase SYK (Homo sapiens, UniProt P43405); test: Inhibition of SYK in human B cells assessed as suppression of anti-IgM-induced CD69 surface expression preincubated for 30 mins followed by anti-IgM addition measured after 3.5 hrs by flow cytometric analysis; format: cell-based
[3] = target: T1, Tyrosine-protein kinase SYK; test: Inhibition of N-terminal 6His-tagged full length human recombinant SYK expressed in baculovirus using Biotin-AAAEEIYGEI as substrate after 60 mins by TR-FRET assay
[4] = target: albumin (Homo sapiens, UniProt P02768); test: Binding affinity to human serum albumin by HPLC analysis; format: ADME; settings: read-out: PB (converted)
[5] = system: Rattus norvegicus; test: (§1) In vivo inhibition of SYK-stimulated Fc-gamma receptor mediated immune complex activation in CD rat assessed as reduction in cutaneous reverse passive Arthus reaction at 30 mg/kg, po preincubated for 1 hr followed by ovalbumin challenge with Evans blue dye measured after 4 hrs by spectrophotometric analysis; format: functional
In short: (§2)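 Male CD rats (175–200 g, 8 per group, observer blind) got an oral suspension in 1% methylcellulose 1 h before challenge, with blood sampled for exposure. Challenge was iv 1% ovalbumin in saline (10 mg/kg) with 1% Evans blue. Ten min later, under isoflurane, rabbit anti-OVA IgG went intradermally at three left sites, control rabbit IgG on the right. At 4 h, 12 mm skin punches went into formamide, 16 h at 80 °C.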

[6] = system: Rattus norvegicus; test: as §1, with “10” for “30”; format: functional; in short: as §2
[7] = target: Tyrosine-protein kinase JAK1 (Homo sapiens, UniProt P23458); test: Inhibition of JAK1 (unknown origin)
[8] = Genotoxicity in Salmonella typhimurium TA1537 at 5000 ug/plate in presence of metabolic activation by Ames test; format: toxicity; settings: salmonella enterica subsp. enterica serovar typhimurium
[9] = Half life in rat at 3 mg/kg, po or 1 mg/kg, iv; format: ADME, organism-based; settings: in vivo
In short: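 Screening PK in rats: oral dosing at 3 mg/kg (n = 3) and intravenous dosing at 1 mg/kg (n = 1). Blood clearance, volume of distribution at steady state, half-life and oral bioavailability were derived from these profiles.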

[10] = system: Rattus norvegicus; test: as §1, with “activation in po dosed CD rat” for “activation in CD rat”, “Arthus reaction preincubated for” for “Arthus reaction at 30 mg/kg, po preincubated for”; format: functional, organism-based; in short: as §2
[11] = Genotoxicity in Salmonella typhimurium TA1537 at 5000 ug/plate in absence of metabolic activation by Ames test; format: toxicity; settings: salmonella enterica subsp. enterica serovar typhimurium
[12] = target: Tyrosine-protein kinase BTK (Homo sapiens, UniProt Q06187); test: Inhibition of BTK (unknown origin)
[13] = target: Leucine-rich repeat serine/threonine-protein kinase 2 (Homo sapiens, UniProt Q5S007); test: Inhibition of LRRK2 (unknown origin)
[14] = Dissociation constant, pKa of the compound; format: physicochemical
[15] = AUC in rat at 3 mg/kg, po; format: ADME, organism-based; settings: in vivo
[16] = Cmax in rat at 3 mg/kg, po; format: ADME, organism-based; set-up: dose 3 mg/kg, route oral; settings: in vivo
[17] = target: Aurora kinase B (Homo sapiens, UniProt Q96GD4); test: Inhibition of N-terminal-6His-tagged full length human Aurora B expressed in baculovirus using 5FAM-PKA-tide as substrate after 120 mins by fluorescence polarization assay
[18] = Lipophilicity, log D of the compound by chromatographic method; format: physicochemical
[19] = target: Vascular endothelial growth factor receptor 2 (Homo sapiens, UniProt P35968); test: Inhibition of KDR (unknown origin)
Sequence of Vascular endothelial growth factor receptor 2 (P35968 whole entry): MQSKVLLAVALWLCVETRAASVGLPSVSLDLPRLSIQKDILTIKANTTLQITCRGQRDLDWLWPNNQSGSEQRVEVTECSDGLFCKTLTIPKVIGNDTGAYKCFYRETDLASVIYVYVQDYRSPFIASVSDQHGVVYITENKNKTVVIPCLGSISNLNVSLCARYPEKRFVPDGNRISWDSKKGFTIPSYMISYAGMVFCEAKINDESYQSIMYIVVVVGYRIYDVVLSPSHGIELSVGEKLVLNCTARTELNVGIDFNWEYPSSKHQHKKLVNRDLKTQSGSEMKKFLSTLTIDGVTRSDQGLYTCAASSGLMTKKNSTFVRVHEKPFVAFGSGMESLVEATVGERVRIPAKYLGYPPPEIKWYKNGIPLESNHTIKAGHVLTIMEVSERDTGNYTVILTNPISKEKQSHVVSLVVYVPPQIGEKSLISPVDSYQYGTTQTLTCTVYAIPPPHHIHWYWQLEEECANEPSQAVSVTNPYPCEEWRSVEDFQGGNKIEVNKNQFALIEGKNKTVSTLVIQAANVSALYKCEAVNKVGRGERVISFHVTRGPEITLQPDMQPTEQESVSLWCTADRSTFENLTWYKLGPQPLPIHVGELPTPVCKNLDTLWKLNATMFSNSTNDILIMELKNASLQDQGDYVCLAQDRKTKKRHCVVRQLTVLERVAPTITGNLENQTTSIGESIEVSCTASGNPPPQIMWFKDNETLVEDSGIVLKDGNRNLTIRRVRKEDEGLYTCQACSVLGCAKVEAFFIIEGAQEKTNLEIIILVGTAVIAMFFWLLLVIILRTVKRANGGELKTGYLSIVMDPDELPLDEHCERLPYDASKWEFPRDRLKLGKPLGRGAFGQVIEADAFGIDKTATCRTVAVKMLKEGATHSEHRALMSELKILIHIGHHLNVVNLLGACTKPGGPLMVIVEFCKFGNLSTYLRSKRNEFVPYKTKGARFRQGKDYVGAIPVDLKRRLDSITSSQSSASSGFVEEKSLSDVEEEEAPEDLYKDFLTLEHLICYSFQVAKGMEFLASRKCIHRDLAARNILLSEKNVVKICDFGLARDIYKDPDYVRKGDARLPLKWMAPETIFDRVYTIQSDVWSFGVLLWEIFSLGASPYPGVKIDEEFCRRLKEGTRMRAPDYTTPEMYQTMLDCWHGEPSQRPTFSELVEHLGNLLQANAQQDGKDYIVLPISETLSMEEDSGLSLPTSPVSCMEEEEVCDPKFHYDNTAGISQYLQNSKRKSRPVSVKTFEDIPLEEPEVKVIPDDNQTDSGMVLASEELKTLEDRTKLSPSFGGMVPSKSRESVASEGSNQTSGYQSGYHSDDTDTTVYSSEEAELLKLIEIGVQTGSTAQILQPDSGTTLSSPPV

Sequence of Aurora kinase B (Q96GD4 whole entry): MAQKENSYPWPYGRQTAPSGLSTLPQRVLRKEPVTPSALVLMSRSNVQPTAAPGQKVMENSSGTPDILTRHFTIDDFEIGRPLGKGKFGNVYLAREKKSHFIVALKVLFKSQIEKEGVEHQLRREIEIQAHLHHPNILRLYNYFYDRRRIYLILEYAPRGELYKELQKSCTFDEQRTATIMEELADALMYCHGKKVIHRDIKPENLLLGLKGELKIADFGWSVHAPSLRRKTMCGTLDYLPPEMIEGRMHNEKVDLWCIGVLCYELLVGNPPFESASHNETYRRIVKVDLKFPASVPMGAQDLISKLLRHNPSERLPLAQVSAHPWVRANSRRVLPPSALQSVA
Sequence of Voltage-gated inwardly rectifying potassium channel KCNH2 (Q12809 whole entry): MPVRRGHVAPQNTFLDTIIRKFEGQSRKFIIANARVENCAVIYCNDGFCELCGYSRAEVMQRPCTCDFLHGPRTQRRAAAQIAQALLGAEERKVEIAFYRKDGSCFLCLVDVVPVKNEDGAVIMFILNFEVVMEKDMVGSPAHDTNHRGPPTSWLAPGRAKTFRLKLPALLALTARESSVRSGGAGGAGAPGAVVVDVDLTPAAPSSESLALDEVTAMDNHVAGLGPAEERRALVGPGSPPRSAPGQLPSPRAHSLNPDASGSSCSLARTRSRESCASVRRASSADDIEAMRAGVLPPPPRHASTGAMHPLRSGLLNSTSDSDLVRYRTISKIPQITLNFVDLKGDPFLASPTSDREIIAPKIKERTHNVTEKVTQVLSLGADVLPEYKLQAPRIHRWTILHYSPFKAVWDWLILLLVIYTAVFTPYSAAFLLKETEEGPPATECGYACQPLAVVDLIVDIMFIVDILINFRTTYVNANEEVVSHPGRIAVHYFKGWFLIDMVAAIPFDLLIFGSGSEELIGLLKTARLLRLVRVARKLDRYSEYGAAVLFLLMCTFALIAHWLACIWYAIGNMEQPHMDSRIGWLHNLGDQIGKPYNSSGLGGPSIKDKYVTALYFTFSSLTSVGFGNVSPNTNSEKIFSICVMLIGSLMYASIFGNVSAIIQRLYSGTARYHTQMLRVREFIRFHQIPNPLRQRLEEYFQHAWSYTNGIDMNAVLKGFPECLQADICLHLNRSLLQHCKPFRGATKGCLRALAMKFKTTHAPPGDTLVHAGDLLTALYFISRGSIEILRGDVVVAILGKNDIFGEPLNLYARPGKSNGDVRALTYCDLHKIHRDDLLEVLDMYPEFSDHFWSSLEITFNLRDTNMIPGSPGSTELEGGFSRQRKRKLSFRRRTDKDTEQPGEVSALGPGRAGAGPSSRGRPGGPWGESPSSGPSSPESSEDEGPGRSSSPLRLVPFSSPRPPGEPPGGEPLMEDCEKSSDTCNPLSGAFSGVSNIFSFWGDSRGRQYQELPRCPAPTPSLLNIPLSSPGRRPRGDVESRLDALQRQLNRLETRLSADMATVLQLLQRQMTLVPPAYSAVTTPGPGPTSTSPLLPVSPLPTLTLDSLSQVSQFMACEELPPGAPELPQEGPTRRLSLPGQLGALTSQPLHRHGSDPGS
Sequence of albumin (P02768 whole entry): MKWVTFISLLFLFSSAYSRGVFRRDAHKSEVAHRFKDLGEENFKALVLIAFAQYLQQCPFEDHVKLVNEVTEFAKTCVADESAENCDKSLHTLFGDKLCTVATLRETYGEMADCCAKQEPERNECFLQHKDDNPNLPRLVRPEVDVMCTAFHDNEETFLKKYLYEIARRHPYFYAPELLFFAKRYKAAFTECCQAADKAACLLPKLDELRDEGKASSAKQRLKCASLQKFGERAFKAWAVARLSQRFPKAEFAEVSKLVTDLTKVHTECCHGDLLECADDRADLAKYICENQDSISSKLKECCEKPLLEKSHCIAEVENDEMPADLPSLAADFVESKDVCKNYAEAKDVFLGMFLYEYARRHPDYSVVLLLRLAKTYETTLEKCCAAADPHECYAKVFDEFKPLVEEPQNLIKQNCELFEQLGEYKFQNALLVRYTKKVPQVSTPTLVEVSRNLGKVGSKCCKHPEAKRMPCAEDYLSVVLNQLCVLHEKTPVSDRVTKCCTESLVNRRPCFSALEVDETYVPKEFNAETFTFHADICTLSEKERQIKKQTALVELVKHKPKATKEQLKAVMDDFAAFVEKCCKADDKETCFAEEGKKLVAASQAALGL
Sequence of Tyrosine-protein kinase JAK1 (P23458 whole entry): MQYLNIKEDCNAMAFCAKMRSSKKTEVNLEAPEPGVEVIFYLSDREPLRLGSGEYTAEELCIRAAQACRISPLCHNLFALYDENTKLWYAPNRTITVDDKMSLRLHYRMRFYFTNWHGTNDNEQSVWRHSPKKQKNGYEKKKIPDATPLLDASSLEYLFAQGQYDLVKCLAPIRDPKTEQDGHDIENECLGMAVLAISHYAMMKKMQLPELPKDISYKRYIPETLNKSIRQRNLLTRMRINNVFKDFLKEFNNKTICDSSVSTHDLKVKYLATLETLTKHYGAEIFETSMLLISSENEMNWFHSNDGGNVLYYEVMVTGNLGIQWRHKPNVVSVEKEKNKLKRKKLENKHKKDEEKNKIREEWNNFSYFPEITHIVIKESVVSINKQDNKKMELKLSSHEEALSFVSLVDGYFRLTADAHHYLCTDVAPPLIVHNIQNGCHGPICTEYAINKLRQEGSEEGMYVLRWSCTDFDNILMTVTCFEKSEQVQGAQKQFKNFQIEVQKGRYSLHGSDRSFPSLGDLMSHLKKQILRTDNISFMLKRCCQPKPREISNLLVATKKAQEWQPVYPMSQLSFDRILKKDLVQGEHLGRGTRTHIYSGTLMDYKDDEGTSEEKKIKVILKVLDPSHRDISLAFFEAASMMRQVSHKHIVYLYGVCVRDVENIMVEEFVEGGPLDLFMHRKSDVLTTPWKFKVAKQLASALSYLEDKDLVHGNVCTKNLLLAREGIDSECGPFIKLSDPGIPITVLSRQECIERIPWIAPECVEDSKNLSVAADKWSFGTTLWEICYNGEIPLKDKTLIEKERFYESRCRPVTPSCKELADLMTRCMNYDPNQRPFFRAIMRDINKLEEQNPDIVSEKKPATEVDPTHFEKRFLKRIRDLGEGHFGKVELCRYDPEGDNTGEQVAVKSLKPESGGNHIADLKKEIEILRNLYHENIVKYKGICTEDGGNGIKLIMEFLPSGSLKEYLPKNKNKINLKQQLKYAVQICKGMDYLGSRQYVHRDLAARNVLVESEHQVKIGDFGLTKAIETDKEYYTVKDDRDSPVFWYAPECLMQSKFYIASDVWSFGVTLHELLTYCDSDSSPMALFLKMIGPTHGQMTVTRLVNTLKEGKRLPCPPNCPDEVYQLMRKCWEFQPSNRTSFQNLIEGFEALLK

Row | SMILES | IC50 [1] [nM] | IC50 [2] [nM] | IC50 [3] [nM] | fraction unbound [4] | further results
1 | CN(C)c1ccc(-c2cc3nccnc3c(NC[C@H]3CNCCO3)n2)cn1 | > 50100 | 1580 | 200 | 0.11 | –
2 | CN(C)c1ccc(-c2cc3nccnc3c(NC[C@H]3CNCCC3(F)F)n2)cn1 | 20000 | 1580 | 31.6 | 0.05 | –
3 | Cn1cc(-c2cc3nccnc3c(NC[C@@H]3CNCCC3(F)F)n2)cn1 | 25100 | 79.4 | 3.98 | – | –
4 | CN(C)c1ccc(-c2cc3ncccc3c(NC[C@H]3CCCNC3)n2)cn1 | > 50100 | 794 | 7.94 | 0.06 | –
5 | CN(C)c1ccc(-c2cc3nccnc3c(NCCCCO)n2)cn1 | 31600 | > 10000 | 200 | 0.08 | –
6 | Cc1ccc(-c2cc3ncncc3c(NC[C@H]3CCCNC3)n2)cc1 | 10000 | 3980 | 200 | 0.09 | –
7 | CN(C)c1ccc(-c2cc3nccnc3c(NCCC(N)=O)n2)cn1 | > 50100 | 3980 | 158 | 0.04 | –
8 | Cc1ccc(-c2cc3ncccc3c(NC[C@H]3CCCNC3)n2)cc1 | – | 794 | 20 | 0.05 | –
9 | CN1CCNC[C@H]1COc1nc(-c2cnn(C)c2)cc2nccnc12 | > 50100 | 100 | – | – | –
10 | CN(C)c1ccc(-c2cc3nccnc3c(NC[C@H]3CNCCN3C)n2)cn1 | 15800 | 251 | 79.4 | 0.07 | –
11 | Cn1cc(-c2cc3nccnc3c(NC[C@@H]3CNCCO3)n2)cn1 | > 50100 | 158 | 63.1 | – | inhibition in vivo at 30 mg/kg [5]: 85%; inhibition in vivo at 10 mg/kg [6]: 45%; IC50 [7]: 501 nM; Activity [8]: Non-Toxic; half-life [9]: 1.7 h; inhibition [10]: Dose-dependent effect; Activity [11]: Non-Toxic; IC50 [12]: 251 nM; IC50 [13]: 251 nM
12 | c1cnc2c(NC[C@H]3CCCNC3)nc(-c3cc[nH]n3)cc2n1 | > 50100 | – | – | 0.21 | –
13 | Cc1ccc(-c2cc3nccnc3c(NC[C@H]3CCCNC3)n2)s1 | 5010 | 1000 | 20 | 0.08 | –
14 | Cc1ccc(-c2cc3nccnc3c(NC[C@H]3CCCNC3)n2)o1 | 20000 | 794 | – | – | –
15 | Cn1cc(-c2cc3nccnc3c(OCC3CNCC(F)(F)C3)n2)cn1 (racemic) | > 50100 | 631 | 158 | – | pKa [14]: 7; AUC [15]: 296 ng·h/mL; Cmax [16]: 148 ng/mL; IC50 [17]: 63.1 nM
16 | CN(C)c1ccc(-c2cc3nccnc3c(NCC(F)(F)F)n2)cn1 | > 50100 | > 10000 | 126 | 0.04 | chromatographic logD [18]: 5.7; IC50 [17]: 50.1 nM
17 | c1cnc2c(NC[C@H]3CCCNC3)nc(N3CCNCC3)cc2n1 | > 50100 | – | > 25100 | 0.3 | –
18 | CN(C)c1ccc(-c2cc3nccnc3c(OC[C@H]3CCCNC3)n2)cn1 | 10000 | 126 | 3.98 | 0.1 | –
19 | CN(C)c1ccc(-c2cc3nccnc3c(NC[C@H]3CCCNC3)n2)cn1 | – | 316 | 15.8 | 0.08 | –

Row | SMILES | IC50 [1] [nM] | IC50 [2] [nM] | IC50 [3] [nM] | fraction unbound [4] | further results
20 | Cn1cc(-c2cc3nccnc3c(OC[C@H]3CCCNC3)n2)cn1 | > 50100 | 200 | 39.8 | 0.22 | –
21 | CN(C)c1ccc(-c2cc3nccnc3c(NC[C@@H]3CNCCC3(F)F)n2)cn1 | – | 158 | 2.51 | 0.05 | –
22 | Cn1cc(-c2cc3nccnc3c(NC[C@H]3CCCNC3)n2)cn1 | > 50100 | 126 | 31.6 | 0.25 | –
23 | O=C1CN(c2cc3nccnc3c(NC[C@H]3CCCNC3)n2)CCN1 | – | – | 6310 | 0.41 | chromatographic logD [18]: 0.6; IC50 [17]: 7940 nM
24 | CN(C)c1ccc(-c2cc(NC[C@H]3CCCNC3)c3cccnc3c2)cn1 | – | 501 | 6.31 | 0.05 | –
25 | CN(C)c1ccc(-c2cc3nccnc3c(CCC3CCCNC3)n2)cn1 (racemic) | – | 1000 | 251 | 0.09 | chromatographic logD [18]: 2.4
26 | CN(C)c1ccc(-c2cc3nccnc3c(NC[C@@H]3CNCCN3C)n2)cn1 | > 50100 | – | 50.1 | 0.09 | –
27 | Cn1cc(-c2cc3nccnc3c(OCC3CNCCC3(F)F)n2)cn1 (racemic) | – | – | – | – | pKa [14]: 7.7; AUC [15]: 99 ng·h/mL; Cmax [16]: 28 ng/mL
28 | Cn1cc(-c2cc3nccnc3c(NCC3CNCC(F)(F)C3)n2)cn1 (racemic) | > 50100 | 2000 | 316 | – | pKa [14]: 6.9; AUC [15]: 216 ng·h/mL; Cmax [16]: 96 ng/mL; IC50 [17]: 501 nM
29 | CN1CCNC[C@H]1CNc1nc(-c2cnn(C)c2)cc2nccnc12 | > 50100 | 200 | 100 | – | –
30 | Cc1ccc(-c2cc3nccnc3c(NC[C@H]3CCCNC3)n2)cc1 | – | 794 | 25.1 | 0.09 | –
31 | CN(C)c1ccc(-c2cc3nccnc3c(OC[C@@H]3CCCNC3)n2)cn1 | 12600 | 501 | 25.1 | 0.09 | –
32 | Cc1ccc(-c2cc3ncn(C)c(=O)c3c(NC[C@H]3CCCNC3)n2)cc1 | 25100 | 1260 | 79.4 | 0.1 | –
33 | CN(C)c1ccc(-c2cc3nccnc3c(NCC3CNCC(F)(F)C3)n2)cn1 (racemic) | > 50100 | 1580 | 100 | 0.07 | chromatographic logD [18]: 4.2; IC50 [17]: 501 nM
34 | Cc1ccc(-c2cc3nccnc3c(NCCCCN)n2)cc1 | 15800 | – | – | – | IC50 [7]: 2000 nM; IC50 [19]: 1580 nM
35 | CN(C)c1ccc(-c2cc3nccnc3c(NCCCCN)n2)cn1 | 39800 | – | – | 0.11 | –
36 | Cc1ccc(-c2cc3nc[nH]c(=O)c3c(NC[C@H]3CCCNC3)n2)cc1 | 7940 | 3980 | 158 | 0.09 | –
37 | CN(C)c1ccc(-c2cc3nccnc3c(NC[C@@H]3CNCCO3)n2)cn1 | > 50100 | 316 | 25.1 | 0.12 | –
38 | c1cnc2c(NC[C@H]3CCCNC3)nc(-c3cn[nH]c3)cc2n1 | > 50100 | 316 | 50.1 | 0.24 | –

From ChEMBL document CHEMBL4431389, “Optimisation of a novel series of potent and orally bioavailable azanaphthyridine SYK inhibitors” (Bioorg Med Chem Lett, 2016)
